Cl transport mod – modulators of human KCC2 chloride dependent transport; actives 2.2% (n = 190,000); B-score of Tl+ flux slope (higher = more flux/activation; lower = inhibition) at 10 µM; AID 1456; KCC2 cells, thallium flux FluoZin-2 fluorescence; Q9H2X9;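 active = thallium flux slope and its plate-corrected score both differing from the plate sample mean at a set confidence after two filtering rounds, in either direction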;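 also: slope of fluorescence scaled to starting intensity during 10 to 20 s after thallium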
p-CIP stab down – compounds decreasing mouse p/CIP protein stability. Q05BA5. F442A p/CIP-EGFP cells, EGFP fluorescence, 16 h. decrease of EGFP signal, % at 10 µM. actives 0.01% (n = 290,000);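 active = EGFP signal decrease of at least 30% at 10 µM or well 3 SD below plate mean, unless failing retest; inactive = the rest, including hits failing retest or dose response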
ABCB6 inh MLPCN – human ABCB6 transporter inhibition; fluorescence ratio to DMSO, % at 10 µM; actives 0.19% (n = 360,000); K562-ABCB6 porphyrin accumulation, flow cytometry, 1 h; active compounds read low; Q9NP58;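 active = fluorescence ratio to DMSO below 75%, the collection mean minus 3 SD; inconclusive = too few cells collected in the well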;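 also: signal is porphyrin accumulated inside mitochondria; 100% equals median channel fluorescence of DMSO control wells; lower ratio means ABCB6 inhibition with less porphyrin fluorescence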
Target sequence (Q9NP58 whole entry, looked up): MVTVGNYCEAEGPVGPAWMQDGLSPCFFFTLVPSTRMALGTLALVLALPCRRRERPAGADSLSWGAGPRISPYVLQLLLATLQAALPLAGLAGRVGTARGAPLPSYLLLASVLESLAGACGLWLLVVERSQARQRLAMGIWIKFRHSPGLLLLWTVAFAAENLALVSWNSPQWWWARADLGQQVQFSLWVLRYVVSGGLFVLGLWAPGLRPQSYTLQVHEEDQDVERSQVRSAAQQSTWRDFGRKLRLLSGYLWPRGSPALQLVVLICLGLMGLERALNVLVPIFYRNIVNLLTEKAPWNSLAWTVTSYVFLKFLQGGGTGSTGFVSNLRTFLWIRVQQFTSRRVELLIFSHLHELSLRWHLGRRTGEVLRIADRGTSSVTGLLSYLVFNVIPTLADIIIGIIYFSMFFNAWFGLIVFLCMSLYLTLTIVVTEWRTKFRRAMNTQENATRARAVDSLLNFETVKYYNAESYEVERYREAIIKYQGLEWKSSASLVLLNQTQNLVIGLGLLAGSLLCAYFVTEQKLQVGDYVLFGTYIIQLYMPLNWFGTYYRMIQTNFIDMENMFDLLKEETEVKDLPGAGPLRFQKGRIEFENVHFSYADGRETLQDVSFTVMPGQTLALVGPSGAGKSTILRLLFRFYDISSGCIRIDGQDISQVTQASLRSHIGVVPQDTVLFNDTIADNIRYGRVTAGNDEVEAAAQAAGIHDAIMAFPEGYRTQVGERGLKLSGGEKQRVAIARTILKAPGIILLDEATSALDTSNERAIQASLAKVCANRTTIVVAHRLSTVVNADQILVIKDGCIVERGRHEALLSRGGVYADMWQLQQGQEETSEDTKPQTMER
Dynein transport – dynein cargo transport inhibition | 3617.4 mouse cells, GR-EGFP nuclear translocation imaging; test concentration mostly 20 µM; stimulated with dexamethasone, 1 µM; active compounds read low | actives 0.47% (n = 220,000) | z-score, hits read low | AID 1381;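 active = plate z-score of nuclear minus cytoplasmic receptor signal below a set negative limit, without overly bright fluorescence or cell loss, cut at about -3.5 in these data, passing the limit was not always enough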;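 also: z-score of nuclear minus cytoplasmic ring GR-EGFP intensity difference per well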
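Buffer or medium: tetracycline-free induction medium containing charcoal-stripped FBS / Reagent: dexamethasone agonist, 1.0 µM final, for 30 min / Technique: automated 10x imaging of fixed Hoechst-stained cells / Times: induction 48 h, compound 1 h, agonist 30 min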
V-ATPase pHluor – regulators of yeast V-ATPase proton transport. S. cerevisiae, pHLuorin cytosolic pH fluorescence. AID 504577. actives 0.37% (n = 350,000). response, % at 10 µM; in the data active = response mostly above about 7.3%, no sharp cut-off; inactive = mostly below about 5.4%; also: actives read high
KCC2 secondary – KCC2 (human) modulation, secondary assay; shares compounds with Cl transport mod; HEK293-KCC2, thallium flux, FluoZin2 fluorescence; active compounds read high; normalised thallium flux (F/F0 slope) at 10 µM; actives 15% (n = 3,700);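 active = thallium flux slope above the same plate's solvent-only control mean plus 3 SD; inconclusive = the two replicate wells disagree; inactive = no significant difference from solvent-only control wells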
KCC2 bumet counter – bumetanide-insensitive thallium flux in KCC2 cells with ouabain, counter-screen; shares compounds with Cl transport mod; HEK293-KCC2 + bumetanide/ouabain, thallium flux FluoZin2; active compounds read high; normalized thallium flux at 10 µM; actives 49% (n = 3,700); AID 1714;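 active = thallium entry rate above the same plate's blocked-transporter control wells by more than 3 SD; inconclusive = the two repeat wells disagree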;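 also: raw slope of fluorescence over initial fluorescence between 10 and 20 s after thallium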
KCC2 sec2 – confirmation of human KCC2 transport modulators; shares compounds with Cl transport mod; HEK293-KCC2, thallium flux FluoZin2 fluorescence; actives lie on both sides; F/F0 rise rate, 10–20 s post-thallium; normalized thallium flux at 10 µM; actives 23% (n = 3,700); AID 1715;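 active = thallium flux slope more than 3 SD above or below the plate's solvent-only control mean, mostly below; inconclusive = the two repeat wells disagreed; inactive = no significant shift from solvent-only controls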;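 also: raw slope with 0.1% DMSO as baseline and bumetanide as block control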
HEK293 Tl flux – parental HEK flux effect, counter-screen | HEK293 parental cells, thallium flux FluoZin2, ouabain; baseline-ratio fluorescence slope, 10–20 s after thallium | thallium flux rate (normalised fluorescence) at 10 µM | shares compounds with Cl transport mod | actives 46% (n = 3,700);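 active = thallium flux rate significantly above the same plate's solvent-only control wells, beyond their mean plus 3 SD; inconclusive = the two replicate wells gave conflicting results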
KCC2 retest ouab – confirmation of human KCC2 modulators with ouabain. shares compounds with Cl transport mod. HEK293-KCC2, thallium flux FluoZin2 fluorescence; bidirectional: low = inhibitor, high = activator. raw Tl+ flux slope (below DMSO = inhibition, above = activation) at 10 µM. actives 48% (n = 3,700);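 active = thallium flux slope beyond 3 SD from same-plate DMSO control mean in most replicates, usually higher, sometimes lower; inconclusive = repeat tests gave conflicting results; inactive = no significant difference from controls in most replicates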;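 also: slope of initial-normalized fluorescence between seconds 10 and 20 after thallium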
HEK counter2 – acts in parental HEK cells, second KCC2 counter-screen. shares compounds with Cl transport mod. HEK293 parental, thallium flux FluoZin-2 fluorescence slope. thallium flux slope at 10 µM. actives 33% (n = 3,700). AID 1718;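 active = thallium flux slope above the same plate's solvent-control mean plus 3 SD in both duplicate wells; inconclusive = duplicate wells that disagreed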;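 also: run without ouabain in cells lacking the KCC2 cotransporter; slope of fluorescence scaled to its starting value between 10 and 20 s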
The depositor's hits bear a star; ? = inconclusive; . = no result shown. The full list was thinned out, with hits kept by preference.

SMILES	Cl transport mod	p-CIP stab down	ABCB6 inh MLPCN	Dynein transport	V-ATPase pHluor	KCC2 secondary	KCC2 bumet counter	KCC2 sec2	HEK293 Tl flux	KCC2 retest ouab	HEK counter2
COC(=O)c1cc2c(C)nn(-c3ccccc3)c2s1	-0.0011	-5	94	1.3	2	.	.	.	.	.	.
COc1ccc(-c2cc(C(=O)N3CCN(Cc4ccccc4)CC3)no2)cc1OC	-3.4*	2	97	-0.66	0	0.017	?	0.022*	0.0077	0.014	0.01
COC(=O)c1cc(Sc2cccc(Cl)c2Cl)ccn1	-2.9*	-18	103	-0.9	1	0.0069	0.0044	?	0.0061*	0.014*	0.01
CC1OC(COCc2ccccc2)Cc2[nH][nH]c(=O)c21 (stereo not given)	.	.	99	.	.	.	.	.	.	.	.
CC1=C(C(=O)N(C)C)CC(CC(=O)NC2CCCCC2)C(=O)N1Cc1ccccc1 (stereo not given)	.	.	97	.	-1	.	.	.	.	.	.
Cc1nn(-c2ccc(F)cc2)c(C)c1NS(=O)(=O)c1ccc(Cl)cc1	-4.6*	-17	89	-1.1	2	0.0057	0.0049	0.022*	0.0068	?	0.01
Oc1c(C=C2N=c3ccccc3=N2)sc(=S)n1-c1ccccc1	0.17	-7	107	0.32	-2	.	.	.	.	.	.
CCN(CC)c1ccc(S(=O)(=O)N2CCOCC2)cc1NC(=O)CNCc1ccccc1	-5.6*	0	93	1	2	0.0068	0.005	0.029	0.0062	?	0.0093
CSc1ccccc1NC(=S)Nc1ccc(S(N)(=O)=O)cc1	3*	-7	99	-0.69	-4	0.0075	0.0075*	0.033	0.0096*	?	?
CC(=O)Nc1ccc(OCC(O)CNC2CCCC2)cc1 (stereo not given)	.	-10	109	0.95	-1	0.0077	?	0.029	?	0.018	0.011
O=C(Nc1ccc2oc(-c3ccccc3)nc2c1)c1ccncc1	-4.5*	-20	94	2.7	-2	0.0068	0.0051	0.022*	0.0074	?	0.011
O=C(Nc1nc2c(s1)CCCC2)c1cccnc1	-0.2	-7	95	-0.54	10	.	.	.	.	.	.
CSc1ccc(S(=O)(=O)N2CCC(C(=O)N3CCc4ccccc4C3)CC2)cc1	.	-14	98	.	3	.	.	.	.	.	.
COC(=O)c1ccc(NC(=S)NC(=O)c2c(-c3ccccc3)noc2C)cc1	17*	-3	103	-0.82	-2	0.012	0.023*	0.036	?	0.049*	0.012
S=c1nc(-c2ccc(Br)cc2)[nH]c2ccccc12	93*	4	97	0.55	1	0.047*	0.13*	0.078*	0.12*	0.11*	0.092*
CCc1nc2ccc(C(=O)NCc3cccs3)cn2c1N(C)Cc1nccs1	.	.	96	.	.	.	.	.	.	.	.
CCc1nc2c(OCCn3cccc3)cccn2c1N(C=O)Cc1ccccc1	.	.	97	.	.	.	.	.	.	.	.
CCCOc1ccc(C(=O)NC(=S)NNC(=O)c2c(-c3ccccc3)noc2C)cc1	62*	-5	101	0.11	4	0.021*	0.065*	?	0.045*	0.04*	0.04*
COc1ccc(-n2cc(-c3ccc(Cl)cc3)[nH]c2=S)cc1	5.7*	-11	92	0.58	5	0.025*	0.013*	0.03	0.0093*	0.019	0.011
CC(=O)Oc1ccc(N2C(=O)C3C4C=CC(CO)(O4)C3C2=O)cc1 (stereo not given)	-0.51	-3	214	0.033	-4	.	.	.	.	.	.
O=C(Nc1ccc(NC(=O)c2cccc([N+](=O)[O-])c2)cc1)c1cccc([N+](=O)[O-])c1	.	2	97	.	-3	.	.	.	.	.	.
Oc1csc(Cc2nc(-c3ccc(-c4ccccc4)cc3)cs2)n1	.	5	102	1	-1	.	.	.	.	.	.
COc1cccc(OCC(=O)NNC(=S)Nc2ccc(Cl)cc2Cl)c1	5.5*	-4	100	-0.27	0	0.0074	0.015*	0.028	0.014*	?	0.014*
Cc1cccc(S(=O)(=O)NC(=O)C2(C)CCN2C(=O)C2(c3ccc(Cl)cc3)CCC2)c1 (stereo not given)	.	.	96	.	.	.	.	.	.	.	.
Nc1cc(=O)nc(SCC(=O)Nc2cccc3ccccc23)n1CCc1ccccc1	0.54	13	97	0.62	-1	.	.	.	.	.	.
SMILES	Cl transport mod	p-CIP stab down	ABCB6 inh MLPCN	Dynein transport	V-ATPase pHluor	KCC2 secondary	KCC2 bumet counter	KCC2 sec2	HEK293 Tl flux	KCC2 retest ouab	HEK counter2
CN(Cc1ccccc1)C(=O)COC(=O)c1ccc(Cl)c(N)c1	-3.9*	-9	100	-0.084	1	0.0073	0.0057	0.037	0.004	0.016*	0.01
O=C(O)CSc1nc2c(cnn2-c2ccccc2)c(=O)n1-c1ccc(Br)cc1	-5.6*	3	98	0.4	1	0.0055	0.0045	0.022*	?	0.011*	0.0097
OCCC#Cc1ccc(CN2CCN(CCc3ccccc3)C(CCO)C2)cc1 (stereo not given)	.	3	95	.	1	.	.	.	.	.	.
COc1ccc(OCC(O)CNC2CCCC2)cc1 (stereo not given)	.	3	94	.	-3	.	.	.	.	.	.
CCOc1cccc(C(=O)NC(=S)Nc2ccc3c(c2)OCCO3)c1	7.4*	-3	94	-0.0031	2	0.018	0.012*	0.032	0.012*	0.019	0.014*
CCOC(=O)c1sc2nc(C)nc(SCC(=O)N(C)C3CCS(=O)(=O)C3)c2c1C (stereo not given)	24*	-2	90	-0.079	4	0.0075	0.06*	0.052*	0.049*	0.048*	0.046*
CC(C)C[C@H]1CNC(=S)N1C[C@H]1CCCN1C[C@H](CC(C)C)N1C[C@H](Cc2ccc(O)cc2)N(CC2CCCCCC2)C1=S	.	.	95	.	.	.	.	.	.	.	.
CC(=O)c1cccc(NC(=S)NC(=O)c2ccccc2Br)c1	7*	-12	95	0.37	0	0.014*	0.076*	0.038	0.017*	?	0.013*
Cc1ccc(C(=O)NN2C(=O)/C(=C/c3cn(C)c4ccccc34)SC2=S)cc1	-3.7*	-57	123	1.1	-4	0.0046*	0.0039	0.026*	0.0051*	0.025*	0.0089
Cc1ccc(NC(=O)C2(C)CCCN2C)cc1C (stereo not given)	.	.	103	.	.	.	.	.	.	.	.
CC(c1ccco1)N(C(=O)c1ccccc1NS(=O)(=O)c1cccc([N+](=O)[O-])c1)c1ccccn1 (stereo not given)	0.24	-16	106	-0.67	.	.	.	.	.	.	.
Cc1cc(N)n(-c2ncnc3scc(-c4ccc(Cl)cc4)c23)n1	0.026	5	97	0.51	2	.	.	.	.	.	.

Assay outcomes (PubChem)
